Data as given in ChEMBL document CHEMBL3244183, “Synthesis and antibacterial activity of isomeric 6- and 7-acetyl-3-methyl-2- quinoxalinecarbozamide 1,4-dioxides” (1978).
Converted amounts (≈) assume the structure as drawn.

Assays:
Format in all cases: functional
Escherichia coli [1] = assay: Antimicrobial activity against Escherichia coli measured after overnight incubation by susceptibility test
Procedure, shortened: (§1)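 MIC by agar dilution: about 10^4 organisms applied with a replicating device onto brain-heart infusion agar holding twofold dilutions of drug; plates incubated overnight at 37 °C under anaerobic conditions (Gas Pak environment); MIC read as lowest inhibiting concentration.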

Salmonella enterica [2] = assay: Antimicrobial activity against Salmonella choleraesuis measured after overnight incubation by susceptibility test
Procedure, shortened: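 MIC by agar dilution: about 10^4 organisms applied with a replicating device onto brain-heart infusion agar containing twofold dilutions of the quinoxaline 1,4-dioxide; incubated overnight at 37 °C under anaerobic conditions (Gas Pak).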

Pasteurella multocida [3] = assay: Antimicrobial activity against Pasteurella multocida measured after overnight incubation by susceptibility test; procedure, shortened: as §1
Streptococcus pyogenes [4] = assay: Antimicrobial activity against Streptococcus pyogenes measured after overnight incubation by susceptibility test; procedure, shortened: as §1
Escherichia coli [5] = assay: Antimicrobial activity against Escherichia coli infected in mouse compound administered orally at 0.5 hr, 4 hrs and 24 hrs post infection; conditions: po, read-out: PD50
Procedure, shortened: (§2)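 Male and female mice, 11–13 g. Acute systemic infection by intraperitoneal inoculation of 1–10 times the organism count killing 100% of untreated mice in 4 days; standardized cultures suspended in 5% hog gastric mucin. Treated 0.5 h after infection, again at 4.0 h and at 24 h. PD50 (50% protective dose) calculated by probit method.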

Escherichia coli [6] = assay: Antimicrobial activity against Escherichia coli infected in mouse compound administered subcutaneously at 0.5 hr, 4 hrs and 24 hrs post infection; conditions: sc, read-out: PD50; procedure, shortened: as §2
Salmonella enterica [7] = assay: Antimicrobial activity against Salmonella choleraesuis infected in mouse compound administered orally at 0.5 hr, 4 hrs and 24 hrs post infection; conditions: po, read-out: PD50; procedure, shortened: as §2
Salmonella enterica [8] = assay: Antimicrobial activity against Salmonella choleraesuis infected in mouse compound administered subcutaneously at 0.5 hr, 4 hrs and 24 hrs post infection; conditions: sc, read-out: PD50; procedure, shortened: as §2
Pasteurella multocida [9] = assay: Antimicrobial activity against Pasteurella multocida infected in mouse compound administered orally at 0.5 hr, 4 hrs and 24 hrs post infection; conditions: po, read-out: PD50
Procedure, shortened: (§3)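 Infections in male and female mice (11–13 g), given intraperitoneally at one to ten times the inoculum lethal to all nonmedicated mice within 4 days. Standardized cultures were suspended in brain-heart infusion broth. Doses were given at 0.5, 4.0 and 24 h post-infection. The 50% protective dose was derived by probit analysis.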

Pasteurella multocida [10] = assay: Antimicrobial activity against Pasteurella multocida infected in mouse compound administered subcutaneously at 0.5 hr, 4 hrs and 24 hrs post infection; conditions: sc, read-out: PD50; procedure, shortened: as §3
Streptococcus pyogenes [11] = assay: Antimicrobial activity against Streptococcus pyogenes infected in mouse compound administered orally at 0.5 hr, 4 hrs and 24 hrs post infection; conditions: po, read-out: PD50; procedure, shortened: as §3
Streptococcus pyogenes [12] = assay: Antimicrobial activity against Streptococcus pyogenes infected in mouse compound administered subcutaneously at 0.5 hr, 4 hrs and 24 hrs post infection; conditions: sc, read-out: PD50; procedure, shortened: as §3
Escherichia coli [13] = assay: Ratio of PD50 for Escherichia coli infected in po dosed mouse to PD50 for Escherichia coli infected in sc dosed mouse
Salmonella enterica [14] = assay: Ratio of PD50 for Salmonella choleraesuis infected in po dosed mouse to PD50 for Salmonella choleraesuis infected in sc dosed mouse
Pasteurella multocida [15] = assay: Ratio of PD50 for Pasteurella multocida infected in po dosed mouse to PD50 for Pasteurella multocida infected in sc dosed mouse
Streptococcus pyogenes [16] = assay: Ratio of PD50 for Streptococcus pyogenes infected in po dosed mouse to PD50 for Streptococcus pyogenes infected in sc dosed mouse

Row | Compound | MIC (Escherichia coli [1]) | MIC (Salmonella enterica [2]) | MIC (Pasteurella multocida [3]) | MIC (Streptococcus pyogenes [4]) | ED50 (Escherichia coli [5]) | ED50 (Escherichia coli [6]) | ED50 (Salmonella enterica [7]) | ED50 (Salmonella enterica [8]) | ED50 (Pasteurella multocida [9]) | ED50 (Pasteurella multocida [10]) | ED50 (Streptococcus pyogenes [11]) | ED50 (Streptococcus pyogenes [12]) | Ratio (Escherichia coli [13]) | Ratio (Salmonella enterica [14]) | Ratio (Pasteurella multocida [15]) | Ratio (Streptococcus pyogenes [16])
1 | CC(=O)c1ccc2c(c1)[n+]([O-])c(C)c(C(N)=O)[n+]2[O-] | 0.39 µg/mL (≈ 1.49 µM) | 0.39 µg/mL (≈ 1.49 µM) | 0.39 µg/mL (≈ 1.49 µM) | 0.19 µg/mL (≈ 0.727 µM) | 12.6 mg/kg | 10.9 mg/kg | 9.9 mg/kg | 7.6 mg/kg | 13.6 mg/kg | 11.7 mg/kg | 70 mg/kg | 54 mg/kg | – | – | – | –
2 | CC(=O)c1ccc2c(c1)[n+]([O-])c(C(N)=O)c(C)[n+]2[O-] | 0.39 µg/mL (≈ 1.49 µM) | 0.19 µg/mL (≈ 0.727 µM) | 0.19 µg/mL (≈ 0.727 µM) | 0.39 µg/mL (≈ 1.49 µM) | 13 mg/kg | 5.6 mg/kg | 9.1 mg/kg | 4.5 mg/kg | 12.7 mg/kg | 7.7 mg/kg | 15 mg/kg | 9.2 mg/kg | 2 | 2 | 2 | 2
